Experiments:
[1] = system: A549; assay: Cytotoxicity against human A549 cells after 48 hrs by MTT assay; type: functional, cell-based; conditions: A549, 48 h
Outline: (§1)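 A549 human NSCLC cells kept in MEM with 10% FBS, penicillin/streptomycin and amphotericin B at 37 °C under humidified 5% CO2. Seeded at 1x10⁴ cells/well and left 24 h, then exposed to a range of concentrations for 48 h or 72 h at 37 °C. MTT (1 mg/mL) added for 4 h, formazan dissolved in DMSO, absorbance read at 540 nm. IC50 taken against untreated controls by log(compound) vs normalized response (variable slope) fit, with 95% CI.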

[2] = system: A549; assay: Cytotoxicity against human A549 cells after 72 hrs by MTT assay; type: functional, cell-based; conditions: A549, 72 h; outline: as §1
[3] = system: A549; assay: Ratio of IC50 for human A549 cells after 48 hrs to IC50 for human A549 cells after 72 hrs; type: functional
Outline: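 Ratio of the 48 h to the 72 h IC50 in A549 cells. Both IC50s come from the MTT assay (1x10⁴ cells/well, 24 h attachment, then 48 h or 72 h compound exposure). Each was fitted by log(compound) vs normalized response nonlinear regression (variable slope), relative to untreated controls.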

Compound | IC50 [1] [µM] | IC50 [2] [µM] | Ratio IC50 [3]
CC(=O)OC(C)(C)CCC(=O)[C@](C)(O)[C@H]1C(=O)C[C@@]2(C)[C@@H]3CC=C4[C@@H](C[C@H](O)C(=O)C4(C)C)[C@]3(C)C(=O)C[C@]12C | 54.4 | 26.5 | 2.1
CC(=O)OC(C)(C)CCC(=O)[C@](C)(O)[C@H]1C(=O)C[C@@]2(C)[C@@H]3CC=C4[C@@H](C=C(O)C(=O)C4(C)C)[C@]3(C)C(=O)C[C@]12C | > 100 | > 100 | 
CC(=O)O[C@H]1C[C@@H]2C(=CC[C@@H]3[C@@]2(C)C(=O)C[C@]2(C)[C@@H]([C@@](C)(O)C(=O)CCC(C)(C)OC(C)=O)[C@H](OC(C)=O)C[C@@]32C)C(C)(C)C1=O | > 100 | 72.5 | 
CC(=O)OC(C)(C)CCC(=O)[C@](C)(O)[C@H]1[C@H](OC(=O)CCC(=O)O)C[C@@]2(C)[C@@H]3CC=C4[C@@H](C[C@H](OC(=O)CCC(=O)O)C(=O)C4(C)C)[C@]3(C)C(=O)C[C@]12C | > 100 | > 100 | 
CC(=O)O[C@H]1C[C@@H]2C(=CC[C@@H]3[C@@]2(C)C(=O)C[C@]2(C)[C@@H]([C@@](C)(O)C(=O)/C=C/C(C)(C)OC(C)=O)[C@H](OC(C)=O)C[C@@]32C)C(C)(C)C1=O | 14.7 | 2.64 | 5.5
CC(=O)OC(C)(C)CCC(=O)[C@](C)(O)[C@H]1[C@H](O)C[C@@]2(C)[C@@H]3CC=C4[C@@H](C[C@H](OC(=O)c5ccccc5)C(=O)C4(C)C)[C@]3(C)C(=O)C[C@]12C | > 100 | > 100 | 
CC(=O)OC(C)(C)CCC(=O)[C@](C)(O)[C@H]1[C@H](OC(=O)c2ccccc2)C[C@@]2(C)[C@@H]3CC=C4[C@@H](C[C@H](OC(=O)c5ccccc5)C(=O)C4(C)C)[C@]3(C)C(=O)C[C@]12C | > 100 | > 100 | 
CC(=O)OC(C)(C)CCC(=O)[C@](C)(O)[C@H]1[C@H](OC(=O)n2ccnc2)C[C@@]2(C)[C@@H]3CC=C4[C@@H](C[C@H](OC(=O)n5ccnc5)C(=O)C4(C)C)[C@]3(C)C(=O)C[C@]12C | > 100 | > 100 | 
CC(=O)O[C@@H]1C[C@@]2(C)[C@@H]3CC=C4[C@@H](C[C@H](Sc5ccccc5)C(=O)C4(C)C)[C@]3(C)C(=O)C[C@]2(C)[C@H]1[C@@](C)(O)C(=O)CCC(C)(C)OC(C)=O | > 100 | > 100 | 
CC(=O)O[C@@H]1C[C@@]2(C)[C@@H]3CC=C4[C@@H](C[C@H](SC(C)=O)C(=O)C4(C)C)[C@]3(C)C(=O)C[C@]2(C)[C@H]1[C@@](C)(O)C(=O)CCC(C)(C)OC(C)=O | > 100 | > 100 | 
CC(=O)OC(C)(C)CCC(=O)[C@](C)(O)[C@H]1[C@H](O)C[C@@]2(C)[C@@H]3CC=C4[C@@H](Cc5sc(N)nc5C4(C)C)[C@]3(C)C(=O)C[C@]12C | > 100 | > 100 | 
CC(=O)OC(C)(C)/C=C/C(=O)[C@](C)(O)[C@H]1[C@H](O)C[C@@]2(C)[C@@H]3CC=C4[C@@H](Cc5sc(N)nc5C4(C)C)[C@]3(C)C(=O)C[C@]12C | 28.8 | 11.5 | 2.5
CC(=O)OC(C)(C)CCC(=O)[C@](C)(O)[C@H]1[C@H](O)C[C@@]2(C)[C@@H]3CC=C4[C@@H](C[C@H](Br)C(=O)C4(C)C)[C@]3(C)C(=O)C[C@]12C | 34.9 | 29.1 | 1.2
CC(=O)OC(C)(C)/C=C/C(=O)[C@](C)(O)[C@H]1[C@H](O)C[C@@]2(C)[C@@H]3CC=C4[C@@H](C[C@H](Br)C(=O)C4(C)C)[C@]3(C)C(=O)C[C@]12C | 1.33 | 0.12 | 11.1
CC(=O)OC(C)(C)CCC(=O)[C@](C)(O)[C@H]1[C@H](O)C[C@@]2(C)[C@@H]3CC=C4[C@@H](C=C(N)C(=O)C4(C)C)[C@]3(C)C(=O)C[C@]12C | > 100 | > 100 | 
CC(=O)O[C@@H]1C[C@@]2(C)[C@@H]3CC=C4[C@@H](C=C(N)C(=O)C4(C)C)[C@]3(C)C(=O)C[C@]2(C)[C@H]1[C@@](C)(O)C(=O)CCC(C)(C)OC(C)=O | > 100 | 55.2 | 
CC(=O)OC(C)(C)/C=C/C(=O)[C@](C)(O)[C@H]1[C@H](O)C[C@@]2(C)[C@@H]3CC=C4[C@@H](C=C(N)C(=O)C4(C)C)[C@]3(C)C(=O)C[C@]12C | 0.42 | 0.12 | 3.5

Compound | IC50 [1] [µM] | IC50 [2] [µM] | Ratio IC50 [3]
CC(=O)OC(C)(C)CCC(=O)[C@](C)(O)[C@H]1[C@H](OC(=S)n2ccnc2)C[C@@]2(C)[C@@H]3CC=C4[C@@H](C[C@H](OC(=S)n5ccnc5)C(=O)C4(C)C)[C@]3(C)C(=O)C[C@]12C | 14.7 | 6.9 | 2.1
CC(=O)OC(C)(C)CCC(=O)[C@](C)(O)[C@H]1[C@H](O)C[C@@]2(C)[C@@H]3CC=C4[C@@H](CCC(=O)C4(C)C)[C@]3(C)C(=O)C[C@]12C | > 100 | 66.7 | 
CC(=O)OC(C)(C)CCC(=O)[C@](C)(O)[C@H]1CC[C@@]2(C)[C@@H]3CC=C4[C@@H](CCC(=O)C4(C)C)[C@]3(C)C(=O)C[C@]12C | > 100 | 11.5 | 
CC(=O)[C@H]1[C@H](OC(=O)c2ccccc2)C[C@@]2(C)[C@@H]3CC=C4[C@@H](C[C@H](OC(=O)c5ccccc5)[C@@H](O)C4(C)C)[C@]3(C)C(=O)C[C@]12C | > 100 | > 100 | 
CC(=O)[C@H]1[C@H](O)C[C@@]2(C)[C@@H]3CC=C4[C@@H](C=C(O)C(=O)C4(C)C)[C@]3(C)C(=O)C[C@]12C | > 100 | > 100 | 
CC(=O)OC(C)(C)/C=C/[C@H](O)[C@](C)(O)[C@H]1[C@H](O)C[C@@]2(C)[C@@H]3CC=C4[C@@H](C[C@H](O)[C@@H](O)C4(C)C)[C@]3(C)C(=O)C[C@]12C | > 100 | > 100 | 
CC(=O)O[C@H]1C[C@@H]2C(=CC[C@@H]3[C@@]2(C)C(=O)C[C@]2(C)[C@@H]([C@@](C)(OC(=O)C(F)(F)F)C(=O)CCC(C)(C)OC(C)=O)[C@H](OC(C)=O)C[C@@]32C)C(C)(C)C1=O | > 100 | > 100 | 
CC(=O)O[C@H]1C[C@@H]2C(=CC[C@@H]3[C@@]2(C)C(=O)C[C@]2(C)[C@@H]([C@@](C)(O)C(=O)CC=C(C)C)[C@H](OC(C)=O)C[C@@]32C)C(C)(C)C1=O | > 100 | 42.6 | 
CC(=O)OC(C)(C)CCC(=O)[C@](C)(O)[C@H]1[C@H](O)C[C@@]2(C)[C@@H]3CC=C4[C@@H](C=CC(=O)C4(C)C)[C@]3(C)C(=O)C[C@]12C | 87.8 | 77.7 | 1.1
CC(=O)O[C@H]1C[C@@H]2C(=CC(=O)[C@@H]3[C@@]2(C)C(=O)C[C@]2(C)[C@@H]([C@@](C)(O)C(=O)CCC(C)(C)OC(C)=O)[C@H](OC(C)=O)C[C@@]32C)C(C)(C)C1=O | > 100 | > 100 | 
CC(=O)OC(C)(C)CCC(=O)[C@](C)(O)[C@H]1[C@H](O)C[C@@]2(C)[C@@H]3CC=C4[C@@H](C=C(O)C(=O)C4(C)C)[C@]3(C)C(=O)C[C@]12C | > 100 | > 100 | 
CC(=O)OC(C)(C)CCC(=O)[C@](C)(O)[C@H]1[C@H](O)C[C@@]2(C)[C@@H]3CC=C4[C@@H](C[C@H](O)C(=O)C4(C)C)[C@]3(C)C(=O)C[C@]12C [23,24-DIHYDROCUCURBITACIN B] | 19.9 | 12.1 | 1.6
CC(=O)OC(C)(C)/C=C/C(=O)[C@](C)(O)[C@H]1[C@H](O)C[C@@]2(C)[C@@H]3CC=C4[C@H](C[C@H](O)C(=O)C4(C)C)[C@]3(C)C(=O)C[C@]12C [CUCURBITACIN B] | 0.13 | 0.04 | 3.3
COc1cccc2c1C(=O)c1c(O)c3c(c(O)c1C2=O)C[C@@](O)(C(=O)CO)C[C@@H]3O[C@H]1C[C@H](N)[C@H](O)[C@H](C)O1 [DOXORUBICIN] | 3.69 | 1.18 | 3.1
CC(=O)[C@H]1[C@H](O)C[C@@]2(C)[C@@H]3CC=C4[C@@H](C[C@H](O)[C@@H](O)C4(C)C)[C@]3(C)C(=O)C[C@]12C [HEXANORCUCURBITACIN F] | > 100 | > 100 | 
CC(=O)O[C@H]1C(=O)[C@@]2(C)[C@H]([C@H](OC(=O)c3ccccc3)[C@]3(O)C[C@H](OC(=O)[C@H](O)[C@@H](NC(=O)c4ccccc4)c4ccccc4)C(C)=C1C3(C)C)[C@]1(OC(C)=O)CO[C@@H]1C[C@@H]2O [PACLITAXEL] | 1.16 | 0.19 | 6.1

From ChEMBL document CHEMBL2016559, “Synthesis and cytotoxic activity evaluation of dihydrocucurbitacin B and cucurbitacin B derivatives” (Bioorg Med Chem, 2012)
